Data: ChEMBL document CHEMBL1649585, “Role of the Mycobacterium tuberculosis P55 efflux pump in intrinsic drug resistance, oxidative stress responses, and growth” (2009)
Values after ≈ are worked out from the molar mass of the structure shown. Active and inactive are the calls of the source. No cut-off for these calls is given here. Where a SMILES comes first, the peptide text is derived from it. Bridges are numbered along the chain shown (N, C = ends). [ ]: non-standard residue; d: D form. The star is where a group is joined. Ileψ(thiazoline)Cys = CC[C@H](C)[C@H](N)C1=N[C@H](C(=O)*)CS1; dOrn = NCCC[C@@H](N)C(=O)O

Columns and labels:
[1] = test system: Mycobacterium tuberculosis variant bovis BCG; assay: Antimicrobial activity against Mycobacterium bovis BCG KOP55 harboring inactivated p55 gene at 5 umol after 14 days by disk diffusion method; type: functional
Summary of the method: (§1)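 Disc assay on Middlebrook 7H10 agar: lawn spread from a suspension of 10^6 cells/ml, discs carrying the redox compound placed on the lawn, halos recorded after 14 days at 37°C.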

[2] = test system: Mycobacterium tuberculosis variant bovis BCG; assay: Antimicrobial activity against Mycobacterium bovis BCG P55 at 5 umol after 14 days by disk diffusion method; type: functional; summary of the method: as §1
[3] = test system: Mycobacterium tuberculosis variant bovis BCG; assay: Antimicrobial activity against Mycobacterium bovis BCG KOP55 harboring inactivated p55 gene by resazurine microtiter assay; type: functional; conditions: KOP55, Urine
Summary of the method: (§2)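 Resazurin microdilution in liquid medium: serial twofold compound dilutions, plates incubated 8 days at 37°C, then 2 more days after adding resazurin. MIC read from the indicator. Run in triplicate and repeated at least three times.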

[4] = test system: Mycobacterium tuberculosis variant bovis BCG; assay: Antimicrobial activity against Mycobacterium bovis BCG KOP55 harboring inactivated p55 gene by resazurine microtiter assay in presence of 1 mg/liter CCCP; type: functional; conditions: KOP55, Urine
Summary of the method: (§3)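 Resazurin microdilution MIC (serial twofold dilutions, 8 days at 37°C plus 2 days after resazurin) run with a fixed subinhibitory level of efflux pump inhibitor (valinomycin, reserpine or CCCP) present throughout. Triplicate, repeated at least three times.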

[5] = test system: Mycobacterium tuberculosis variant bovis BCG; assay: Antimicrobial activity against Mycobacterium bovis BCG KOP55 harboring pPAZ23 carrying p27-p55 operon by resazurine microtiter assay; type: functional; conditions: KOP55, Urine; summary of the method: as §2
[6] = test system: Mycobacterium tuberculosis variant bovis BCG; assay: Antimicrobial activity against Mycobacterium bovis BCG KOP55 harboring pPAZ23 carrying p27-p55 operon by resazurine microtiter assay in presence of 1 mg/liter CCCP; type: functional; conditions: KOP55, Urine; summary of the method: as §3
[7] = test system: Mycobacterium tuberculosis variant bovis BCG; assay: Antimicrobial activity against Mycobacterium bovis BCG KOP55 harboring inactivated p55 gene by twofold dilution method; type: functional
Summary of the method: (§4)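 Agar MIC: log-phase cultures diluted to 10^5 cells/ml, 10 µl spotted onto Middlebrook 7H10 plates with serial twofold antibiotic dilutions. Visible growth scored after 21 days at 37°C. Triplicate, repeated at least three times.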

[8] = test system: Mycobacterium tuberculosis variant bovis BCG; assay: Antimicrobial activity against Mycobacterium bovis BCG KOP55 harboring pPAZ23 carrying p27-p55 operon by twofold dilution method; type: functional; summary of the method: as §4
[9] = test system: Mycobacterium tuberculosis variant bovis BCG; assay: Decrease in intracellular redox potential in Mycobacterium bovis BCG KOP55 harboring inactivated p55 gene assessed as decreased accumulation of formazan at 5 mg/liter after 1 hr by MTT assay; type: functional; set-up: scale not given: the % may be the effect or the level left
Summary of the method: (§5)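 MTT reduction as an index of intracellular redox potential: cultures at OD600 0.2 treated with drug or solvent for 1 h at 37°C in quadruplicate wells, MTT (2 mg/ml stock) added, 3 h further incubation. Formazan solubilised with 10% SDS, 30 min shaking, absorbance at 600 nm. Repeated at least three independent times.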

[10] = test system: Mycobacterium tuberculosis variant bovis BCG; assay: Effect on intracellular redox potential in Mycobacterium bovis BCG KOP55 harboring pPAZ23 carrying p27-p55 operon assessed as accumulation of formazan at 5 mg/liter after 1 hr by MTT assay; type: functional, organism-based; summary of the method: as §5
[11] = test system: Mycobacterium tuberculosis variant bovis BCG; assay: Decrease in intracellular redox potential in Mycobacterium bovis BCG KOP55 harboring inactivated p55 gene assessed as decreased accumulation of formazan at 256 mg/liter after 1 hr by MTT assay; type: functional; set-up: scale not given: the % may be the effect or the level left; summary of the method: as §5
[12] = test system: Mycobacterium tuberculosis variant bovis BCG; assay: Effect on intracellular redox potential in Mycobacterium bovis BCG KOP55 harboring pPAZ23 carrying p27-p55 operon assessed as accumulation of formazan at 256 mg/liter after 1 hr by MTT assay; type: functional, organism-based; summary of the method: as §5
[13] = test system: Mycobacterium tuberculosis variant bovis BCG; assay: Antimicrobial activity against Mycobacterium bovis BCG KOP55 harboring inactivated p55 gene at 0.125 umol after 14 days by disk diffusion method; type: functional; summary of the method: as §1
[14] = test system: Mycobacterium tuberculosis variant bovis BCG; assay: Antimicrobial activity against Mycobacterium bovis BCG P55 at 0.125 umol after 14 days by disk diffusion method; type: functional; summary of the method: as §1
[15] = test system: Mycobacterium tuberculosis variant bovis BCG; assay: Increase in intracellular redox potential in Mycobacterium bovis BCG KOP55 harboring pPAZ23 carrying p27-p55 operon assessed as increased accumulation of formazan at 64 mg/liter after 1 hr by MTT assay; type: functional; summary of the method: as §5
[16] = test system: Mycobacterium tuberculosis variant bovis BCG; assay: Increase in intracellular redox potential in Mycobacterium bovis BCG KOP55 harboring inactivated p55 gene assessed as increased accumulation of formazan at 64 mg/liter after 1 hr by MTT assay; type: functional; summary of the method: as §5
[17] = test system: Mycobacterium tuberculosis variant bovis BCG; assay: Antimicrobial activity against Mycobacterium bovis BCG P55 by resazurine microtiter assay; type: functional; conditions: P55, Urine; summary of the method: as §2
[18] = test system: Mycobacterium tuberculosis variant bovis BCG; assay: Antimicrobial activity against Mycobacterium bovis BCG KOP55 harboring inactivated p55 gene by resazurine microtiter assay in presence of 0.1 mg/liter valinomycin; type: functional; conditions: KOP55, Urine; summary of the method: as §3
[19] = test system: Mycobacterium tuberculosis variant bovis BCG; assay: Antimicrobial activity against Mycobacterium bovis BCG KOP55 harboring inactivated p55 gene by resazurine microtiter assay in presence of 0.5 mg/liter reserpine; type: functional; conditions: KOP55, Urine; summary of the method: as §3
[20] = test system: Mycobacterium tuberculosis variant bovis BCG; assay: Antimicrobial activity against Mycobacterium bovis BCG KOP55 harboring pPAZ23 carrying p27-p55 operon by resazurine microtiter assay in presence of 0.1 mg/liter valinomycin; type: functional; conditions: KOP55, Urine; summary of the method: as §3
[21] = test system: Mycobacterium tuberculosis variant bovis BCG; assay: Antimicrobial activity against Mycobacterium bovis BCG KOP55 harboring pPAZ23 carrying p27-p55 operon by resazurine microtiter assay in presence of 0.5 mg/liter reserpine; type: functional; conditions: KOP55, Urine; summary of the method: as §3

SMILES: OC(CS)C(O)CS (racemic) [DL-DITHIOTHREITOL]
- inhibition zone (IZ) [1]: 30 mm
- inhibition zone (IZ) [2]: 0 mm

SMILES: CC[C@H](C)[C@H](N)C1=N[C@H](C(=O)N[C@@H](CC(C)C)C(=O)N[C@H](CCC(=O)O)C(=O)N[C@H](C(=O)N[C@H]2CCCCNC(=O)[C@H](CC(N)=O)NC(=O)[C@@H](CC(=O)O)NC(=O)[C@H](Cc3cnc[nH]3)NC(=O)[C@@H](Cc3ccccc3)NC(=O)[C@H]([C@@H](C)CC)NC(=O)[C@@H](CCCN)NC2=O)[C@@H](C)CC)CS1 [BACITRACIN] ({Ileψ(thiazoline)Cys}-L[dE]IK[dOrn]I[dF]H[dD]N; lactam 4-C)
- MIC [3]: 16 µg/mL
- MIC [4]: 16 µg/mL
- MIC [5]: > 256 µg/mL
- MIC [6]: > 256 µg/mL

SMILES: N#CC(C#N)=NNc1cccc(Cl)c1 [CARBONYL CYANIDE M-CHLOROPHENYLHYDRAZONE]
- MIC [3]: 2 µg/mL

SMILES: CN(C)CCCN1c2ccccc2Sc2ccc(Cl)cc21 [CHLORPROMAZINE]
- MIC [7]: 4 µg/mL (≈ 12.5 µM)

SMILES: CC(C)/N=c1\cc2n(-c3ccc(Cl)cc3)c3ccccc3nc-2cc1Nc1ccc(Cl)cc1 [CLOFAZIMINE]
- MIC [7]: 0.025 µg/mL (≈ 0.0528 µM)
- MIC [8]: 0.1 µg/mL (≈ 0.211 µM)
- Activity [9]: 15%
- Activity [10]: inactive

SMILES: CN(C)C(=O)/N=N/C(=O)N(C)C [DIAMIDE]
- inhibition zone (IZ) [1]: 30 mm
- inhibition zone (IZ) [2]: 0 mm
- Activity [11]: 35%
- Activity [12]: inactive

SMILES: Clc1ccc(COC(Cn2ccnc2)c2ccc(Cl)cc2Cl)cc1 (configuration not stated) [ECONAZOLE]
- MIC [7]: 1.6 µg/mL (≈ 4.19 µM)
- MIC [8]: 6.4 µg/mL (≈ 16.8 µM)

SMILES: CC[C@@H](CO)NCCN[C@@H](CC)CO [ETHAMBUTOL]
- MIC [3]: 2 µg/mL

SMILES: CC1=CC(=O)c2ccccc2C1=O [MENADIONE]
- inhibition zone (IZ) [13]: 16 mm
- inhibition zone (IZ) [14]: 20 mm
- fold change (FC) [15]: 3.5
- fold change (FC) [16]: 1.3

SMILES: Cc1c(C)n2c(CBr)c(C)c(=O)n2c1=O [MONOBROMOBIMANE]
- MIC [17]: 500 µM (≈ 136 µg/mL)
- MIC [3]: 125 µM

SMILES: CO[C@@H]1[C@@H](OC(N)=O)[C@@H](O)[C@H](Oc2ccc3c(O)c(NC(=O)c4ccc(O)c(CC=C(C)C)c4)c(=O)oc3c2C)OC1(C)C [NOVOBIOCIN]
- MIC [3]: 2 µg/mL
- MIC [4]: 1 µg/mL
- MIC [18]: 0.5 µg/mL
- MIC [19]: 1 µg/mL
- MIC [5]: 16 µg/mL (≈ 26.1 µM)
- MIC [20]: 8 µg/mL
- MIC [6]: 4 µg/mL
- MIC [21]: 8 µg/mL

SMILES: O=[N+]([O-])c1cn2c(n1)OC[C@@H](OCc1ccc(OC(F)(F)F)cc1)C2 [PRETOMANID]
- MIC [3]: 0.125 µg/mL
- MIC [5]: 0.25 µg/mL (≈ 0.696 µM)

SMILES: COC(=O)[C@H]1[C@H]2C[C@@H]3c4[nH]c5cc(OC)ccc5c4CCN3C[C@H]2C[C@@H](OC(=O)c2cc(OC)c(OC)c(OC)c2)[C@@H]1OC [RESERPINE]
- MIC [3]: 2 µg/mL
- MIC [5]: 2 µg/mL (≈ 3.29 µM)

SMILES: CO[C@H]1/C=C/O[C@@]2(C)Oc3c(C)c(O)c4c(O)c(c(/C=N/N5CCN(C)CC5)c(O)c4c3C2=O)NC(=O)/C(C)=C\C=C\[C@H](C)[C@H](O)[C@@H](C)[C@@H](O)[C@@H](C)[C@H](OC(C)=O)[C@@H]1C [RIFAMPIN]
- MIC [3]: 0.0004 µg/mL
- MIC [4]: 0.0002 µg/mL
- MIC [18]: 0.0002 µg/mL
- MIC [19]: 0.0004 µg/mL
- MIC [5]: 0.0032 µg/mL (≈ 0.00389 µM)
- MIC [20]: 0.0016 µg/mL
- MIC [6]: 0.0008 µg/mL
- MIC [21]: 0.0016 µg/mL

SMILES: Oc1cc(Cl)ccc1Oc1ccc(Cl)cc1Cl [TRICLOSAN]
- MIC [7]: 8 µg/mL (≈ 27.6 µM)

SMILES: CC(C)[C@@H]1NC(=O)[C@H](C)OC(=O)[C@@H](C(C)C)NC(=O)[C@@H](C(C)C)OC(=O)[C@H](C(C)C)NC(=O)[C@H](C)OC(=O)[C@@H](C(C)C)NC(=O)[C@@H](C(C)C)OC(=O)[C@H](C(C)C)NC(=O)[C@H](C)OC(=O)[C@@H](C(C)C)NC(=O)[C@@H](C(C)C)OC1=O [VALINOMYCIN]
- MIC [3]: 0.2 µg/mL
- MIC [5]: 0.4 µg/mL (≈ 0.36 µM)

SMILES: CN[C@H](CC(C)C)C(=O)N[C@H]1C(=O)N[C@@H](CC(N)=O)C(=O)N[C@H]2C(=O)N[C@H]3C(=O)N[C@H](C(=O)N[C@H](C(=O)O)c4cc(O)cc(O)c4-c4cc3ccc4O)[C@H](O)c3ccc(c(Cl)c3)Oc3cc2cc(c3O[C@@H]2O[C@H](CO)[C@@H](O)[C@H](O)[C@H]2O[C@H]2C[C@](C)(N)[C@H](O)[C@H](C)O2)Oc2ccc(cc2Cl)[C@H]1O [VANCOMYCIN]
- MIC [3]: 0.25 µg/mL
- MIC [4]: 0.25 µg/mL
- MIC [5]: 4 µg/mL (≈ 2.76 µM)
- MIC [20]: 4 µg/mL
